Results taken from ChEMBL document CHEMBL4339190, “2,6-Disubstituted imidazo[2,1-b][1,3,4]thiadiazole derivatives as potent staphylococcal biofilm inhibitors” (Eur J Med Chem, 2019).
Active and inactive are the calls of the source. The rule behind the calls is not given here.

Experiments:
[1] = system: Staphylococcus aureus; assay: Antimicrobial activity against Staphylococcus aureus ATCC 25923 assessed as growth inhibition of planktonic forms incubated for 24 hrs; assay type: organism-based; conditions: in vitro
Procedure, shortened: (§1)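 Broth microdilution in tryptic soy broth. Two-fold series 100 to 0.75 μg/mL made from a 1 mg/mL stock in 0.9% NaCl. Inoculum ~10⁶ cfu/mL taken from a 24 h culture, 37 °C 24 h.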

[2] = system: Staphylococcus aureus; assay: Antimicrobial activity against Staphylococcus aureus ATCC 6538 assessed as growth inhibition of planktonic forms incubated for 24 hrs; assay type: organism-based; conditions: in vitro; procedure, shortened: as §1
[3] = system: Staphylococcus epidermidis; assay: Antimicrobial activity against Staphylococcus epidermidis ATCC 12228 assessed as growth inhibition of planktonic forms incubated for 24 hrs; assay type: organism-based; conditions: in vitro; procedure, shortened: as §1
[4] = system: Pseudomonas aeruginosa; assay: Antimicrobial activity against Pseudomonas aeruginosa ATCC 15442 assessed as growth inhibition of planktonic forms incubated for 24 hrs; assay type: organism-based; conditions: in vitro; procedure, shortened: as §1
[5] = system: Escherichia coli; assay: Antimicrobial activity against Escherichia coli ATCC 25922 assessed as growth inhibition of planktonic forms incubated for 24 hrs; assay type: organism-based; conditions: in vitro; procedure, shortened: as §1
[6] = system: Staphylococcus aureus; assay: Antibiofilm activity against Staphylococcus aureus ATCC 6538 incubated for 24 hrs by crystal violet-staining based assay; assay type: functional
Procedure, shortened: (§2)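 Biofilm prevention: 0.5 McFarland inoculum (2.5 µL) in 100 µL TSB with 2% w/v glucose, compound present from the start over 100–0.1 µg/mL, 37 °C 24 h. Washed with PBS, stained 0.1% w/v crystal violet 30 min, eluted with 33% v/v acetic acid, read at 570 nm. BIC50 (50% inhibition versus untreated control) derived by linear regression; triplicate, repeated at least twice.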

[7] = system: Staphylococcus epidermidis; assay: Antibiofilm activity against Staphylococcus epidermidis ATCC 12228 incubated for 24 hrs by crystal violet-staining based assay; assay type: functional; procedure, shortened: as §2
[8] = system: Staphylococcus aureus; assay: Antibiofilm activity against Staphylococcus aureus ATCC 25923 assessed as inhibition of biofilm formation at 100 ug/ml incubated for 24 hrs by crystal violet-staining based assay; assay type: functional; conditions: ATCC 25923, 24 h
[9] = system: Pseudomonas aeruginosa; assay: Antibiofilm activity against Pseudomonas aeruginosa ATCC 15442 assessed as inhibition of biofilm formation at 100 ug/ml incubated for 24 hrs by crystal violet-staining based assay; assay type: functional; conditions: ATCC 15442, 24 h
[10] = system: Escherichia coli; assay: Antibiofilm activity against Escherichia coli ATCC 25922 assessed as inhibition of biofilm formation at 100 ug/ml incubated for 24 hrs by crystal violet-staining based assay; assay type: functional; conditions: ATCC 25922, 24 h
[11] = system: Staphylococcus aureus; assay: Antibiofilm activity against Staphylococcus aureus ATCC 25923 incubated for 24 hrs by crystal violet-staining based assay; assay type: functional; procedure, shortened: as §2
[12] = system: Pseudomonas aeruginosa; assay: Antibiofilm activity against Pseudomonas aeruginosa ATCC 15442 incubated for 24 hrs by crystal violet-staining based assay; assay type: functional; procedure, shortened: as §2
[13] = system: Escherichia coli; assay: Antibiofilm activity against Escherichia coli ATCC 25922 incubated for 24 hrs by crystal violet-staining based assay; assay type: functional; procedure, shortened: as §2
[14] = system: Bacteria; assay: Inhibition of recombinant bacterial SrtA at 100 uM using 5-FAM/QXL 520 Sortase as substrate preincubated for 10 mins followed by substrate addition and measured every 5 mins for 60 mins by fluorescence assay
Procedure, shortened: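 FRET kit assay: 2.5 µg/ml recombinant SrtA, 4 µM fluorescent peptide substrate, compound at 100 µM in 1% DMSO. Compound and enzyme added first, then substrate. Fluorescence (Ex/Em 490/520 nm) recorded every 5 min for 60 min. Substrate without enzyme served as negative control and 4-(hydroxymercuri)benzoic acid as positive control.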

SMILES | MIC [1] | MIC [2] | MIC [3] | MIC [4] | MIC [5] | MBIC50 [6] | inhibition [6] | MBIC50 [7] | inhibition [7] | inhibition at 100 µg/mL [8] | inhibition at 100 µg/mL [9] | inhibition at 100 µg/mL [10] | MBIC50 [11] | inhibition [11] | MBIC50 [12] | inhibition [12] | MBIC50 [13] | inhibition [13] | MBIC90 [11] | inhibition [14]
Cn1cc(-c2nn3cc(-c4ccc(F)cc4)nc3s2)c2cc(Cl)ccc21 | > 100 µg/mL | > 100 µg/mL | > 100 µg/mL | > 100 µg/mL | > 100 µg/mL | 50.4 µM | Dose-dependent effect | 17 µM | Dose-dependent effect | < 15% | < 15% | < 15% | – | – | – | – | – | – | – | –
Cn1cc(-c2nn3cc(-c4ccc([N+](=O)[O-])cc4)nc3s2)c2ccccc21 | > 100 µg/mL | > 100 µg/mL | > 100 µg/mL | > 100 µg/mL | > 100 µg/mL | 3 µM | Dose-dependent effect | 21 µM | Dose-dependent effect | – | – | – | 21 µM | Dose-dependent effect | 30.1 µM | Dose-dependent effect | 34.3 µM | Dose-dependent effect | – | –
Cn1cc(-c2nn3cc(-c4ccc([N+](=O)[O-])cc4)nc3s2)c2cc(Cl)ccc21 | > 100 µg/mL | > 100 µg/mL | > 100 µg/mL | > 100 µg/mL | > 100 µg/mL | 33 µM | Dose-dependent effect | 78 µM | Dose-dependent effect | < 15% | < 15% | < 15% | – | – | – | – | – | – | – | –
Br.Fc1ccc(-c2cn3nc(-c4c[nH]c5ccc(Br)cc45)sc3n2)cc1 | > 100 µg/mL | > 100 µg/mL | > 100 µg/mL | > 100 µg/mL | > 100 µg/mL | inactive | – | inactive | – | – | – | – | inactive | – | inactive | – | inactive | – | – | –
Br.Cn1cc(-c2nn3cc(-c4ccc(F)cc4)nc3s2)c2cc(Br)ccc21 | > 100 µg/mL | > 100 µg/mL | > 100 µg/mL | > 100 µg/mL | > 100 µg/mL | inactive | – | inactive | – | – | – | – | inactive | – | inactive | – | inactive | – | – | –
Br.Cn1cc(-c2nn3cc(-c4ccc([N+](=O)[O-])cc4)nc3s2)c2cc(Br)ccc21 | > 100 µg/mL | > 100 µg/mL | > 100 µg/mL | > 100 µg/mL | > 100 µg/mL | 3.1 µM | Dose-dependent effect | 71.7 µM | Dose-dependent effect | – | – | – | 20.9 µM | Dose-dependent effect | 38.6 µM | Dose-dependent effect | 19.6 µM | Dose-dependent effect | – | –
Br.COc1cccc(-c2cn3nc(-c4c[nH]c5ccc(Br)cc45)sc3n2)c1 | > 100 µg/mL | > 100 µg/mL | > 100 µg/mL | > 100 µg/mL | > 100 µg/mL | inactive | – | inactive | – | – | – | – | inactive | – | inactive | – | inactive | – | – | –
Br.COc1cccc(-c2cn3nc(-c4cn(C)c5ccccc45)sc3n2)c1 | > 100 µg/mL | > 100 µg/mL | > 100 µg/mL | > 100 µg/mL | > 100 µg/mL | 28 µM | Dose-dependent effect | 41.9 µM | Dose-dependent effect | – | < 15% | < 15% | 1.8 µM | Dose-dependent effect | – | – | – | – | 23.3 µg/mL | inactive
